The record followed here is ChEMBL document CHEMBL2331499, “N2-Trimethylacetyl substituted and unsubstituted-N4-phenylsubstituted-6-(2-pyridin-2-ylethyl)-7H-pyrrolo[2,3-d]pyrimidine-2,4-diamines: design, cellular receptor tyrosine kinase inhibitory activities and in vivo evaluation as antiangiogenic, antimetastatic and antitumor agents” (Bioorg Med Chem, 2013).

Series [1] concerns Chorioallantoic membrane. In words: Inhibition of VEGF165/bFGF-induced angiogenesis in chicken chorioallantoic membrane assessed a s decrease in number of vessels formed treated 8 hrs after VEGF/bFGF addition measured after 48 hrs by dissecting microscopic analysis. The settings on record: Gallus gallus. The class given is functional.
Series [2] has as its target T1, Vascular endothelial growth factor receptor 1 (Homo sapiens, UniProt P17948). Kind of series: Ratio of compound IC50 to CB676475 IC50 for VEGF-induced VEGFR1 phosphorylation in human A498 cells overexpressing Flt-1 by phosphotyrosine ELISA cytoblot analysis. Type of series: cell-based. A digest of the protocol:
(§1)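 Cells at 60–75% confluence serum-starved 18 h, then pretreated 60 min with serial compound dilutions starting at 10 before growth factor stimulation. Cells fixed 30 min at 60 °C, then 70% ethanol 30 min, blocked with 1% BSA in TBS 1 h, HRP-anti-phosphotyrosine overnight, luminol ELISA substrate; light emission imaged.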
On the technique in general: ELISA stands for enzyme-linked immunosorbent assay.

The test system of series [3] is A-431. In words: Cytotoxicity against human A431 cells overexpressing EGFR assessed as inhibition of cell proliferation treated for 12 hrs measured after 36 hrs by CYQUANT dye based assay. Type of series: functional.
In series [4] the target is Platelet-derived growth factor receptor beta (Homo sapiens, UniProt P09619). In words: Inhibition of PDGF-BB-induced PDGFR beta phosphorylation in human SF539 cells overexpressing PDGFR beta pretreated for 60 mins prior to PDGF-BB addition measured after 10 mins by phosphotyrosine ELISA cytoblot analysis. The class given is cell-based, SF-539.
Sequence of Platelet-derived growth factor receptor beta (P09619 whole entry): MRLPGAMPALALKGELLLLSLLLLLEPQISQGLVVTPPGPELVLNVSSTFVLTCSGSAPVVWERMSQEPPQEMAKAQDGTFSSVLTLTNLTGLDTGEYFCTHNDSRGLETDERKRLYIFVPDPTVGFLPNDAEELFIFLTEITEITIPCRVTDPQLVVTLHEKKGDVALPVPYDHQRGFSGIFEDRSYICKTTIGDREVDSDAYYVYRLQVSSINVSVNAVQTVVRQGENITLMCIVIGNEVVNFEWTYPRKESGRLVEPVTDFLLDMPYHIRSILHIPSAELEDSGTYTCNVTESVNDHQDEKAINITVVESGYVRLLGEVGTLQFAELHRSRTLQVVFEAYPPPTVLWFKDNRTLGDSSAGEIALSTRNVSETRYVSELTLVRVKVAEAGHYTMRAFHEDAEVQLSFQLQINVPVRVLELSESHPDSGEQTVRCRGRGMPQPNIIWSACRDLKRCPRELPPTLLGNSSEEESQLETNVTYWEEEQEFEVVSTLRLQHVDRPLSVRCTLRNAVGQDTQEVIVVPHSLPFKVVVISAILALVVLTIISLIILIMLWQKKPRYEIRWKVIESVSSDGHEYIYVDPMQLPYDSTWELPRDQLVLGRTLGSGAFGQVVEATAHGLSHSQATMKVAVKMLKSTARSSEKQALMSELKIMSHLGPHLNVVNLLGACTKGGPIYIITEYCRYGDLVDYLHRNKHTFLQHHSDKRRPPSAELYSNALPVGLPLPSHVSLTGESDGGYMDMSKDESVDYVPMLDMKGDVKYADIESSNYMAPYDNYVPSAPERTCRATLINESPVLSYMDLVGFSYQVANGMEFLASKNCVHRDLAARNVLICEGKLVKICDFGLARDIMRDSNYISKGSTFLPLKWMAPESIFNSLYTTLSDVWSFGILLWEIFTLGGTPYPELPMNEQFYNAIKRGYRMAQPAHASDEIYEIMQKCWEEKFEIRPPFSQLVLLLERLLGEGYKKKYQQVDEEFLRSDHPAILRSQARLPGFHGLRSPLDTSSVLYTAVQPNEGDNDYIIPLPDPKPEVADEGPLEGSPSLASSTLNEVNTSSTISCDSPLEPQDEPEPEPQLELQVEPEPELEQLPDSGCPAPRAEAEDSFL
The target in series [5] is T2, Vascular endothelial growth factor receptor 2 (Homo sapiens, UniProt P35968). Type of series: cell-based, U-251.
T2 sequence (P35968 whole entry): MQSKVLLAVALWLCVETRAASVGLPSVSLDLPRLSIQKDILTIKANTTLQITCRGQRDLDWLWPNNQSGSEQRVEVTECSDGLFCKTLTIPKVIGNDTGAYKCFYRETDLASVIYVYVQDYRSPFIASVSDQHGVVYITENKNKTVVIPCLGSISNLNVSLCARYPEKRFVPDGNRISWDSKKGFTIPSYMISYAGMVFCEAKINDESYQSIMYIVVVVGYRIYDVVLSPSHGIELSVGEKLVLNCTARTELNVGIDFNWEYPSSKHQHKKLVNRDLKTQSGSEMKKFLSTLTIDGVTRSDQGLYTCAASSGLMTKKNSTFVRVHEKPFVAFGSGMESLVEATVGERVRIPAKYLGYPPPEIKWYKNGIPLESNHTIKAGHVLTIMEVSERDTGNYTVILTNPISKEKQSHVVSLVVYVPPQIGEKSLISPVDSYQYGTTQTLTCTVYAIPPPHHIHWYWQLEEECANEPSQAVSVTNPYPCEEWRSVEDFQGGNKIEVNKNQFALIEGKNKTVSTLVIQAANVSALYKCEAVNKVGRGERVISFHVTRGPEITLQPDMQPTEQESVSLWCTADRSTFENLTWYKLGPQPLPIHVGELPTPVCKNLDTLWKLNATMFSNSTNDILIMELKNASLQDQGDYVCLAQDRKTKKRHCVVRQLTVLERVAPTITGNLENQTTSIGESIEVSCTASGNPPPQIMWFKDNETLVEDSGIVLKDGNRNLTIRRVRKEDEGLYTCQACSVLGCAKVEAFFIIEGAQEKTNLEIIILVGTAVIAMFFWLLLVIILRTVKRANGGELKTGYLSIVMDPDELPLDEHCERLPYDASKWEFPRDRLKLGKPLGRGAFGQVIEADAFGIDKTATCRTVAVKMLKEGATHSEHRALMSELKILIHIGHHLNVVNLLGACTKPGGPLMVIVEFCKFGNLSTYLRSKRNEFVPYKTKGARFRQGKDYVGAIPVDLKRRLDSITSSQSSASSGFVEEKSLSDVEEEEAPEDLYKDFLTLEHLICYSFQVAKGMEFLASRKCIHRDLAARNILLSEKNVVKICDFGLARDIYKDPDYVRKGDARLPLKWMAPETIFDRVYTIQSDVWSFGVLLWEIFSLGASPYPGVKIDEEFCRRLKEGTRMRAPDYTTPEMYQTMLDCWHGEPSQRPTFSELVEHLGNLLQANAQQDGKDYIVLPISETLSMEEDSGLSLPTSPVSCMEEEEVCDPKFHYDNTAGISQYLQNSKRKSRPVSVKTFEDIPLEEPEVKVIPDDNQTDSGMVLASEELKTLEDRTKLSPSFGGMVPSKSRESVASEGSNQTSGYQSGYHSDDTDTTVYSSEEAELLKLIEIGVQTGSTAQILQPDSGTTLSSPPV
In series [6] the target is T1, Vascular endothelial growth factor receptor 1. Kind of series: Inhibition of VEGF-induced VEGFR1 phosphorylation in human A498 cells overexpressing Flt-1 pretreated for 60 mins prior to VEGF addition measured after 10 mins by phosphotyrosine ELISA cytoblot analysis. The class given is cell-based.
In series [7] the target is Epidermal growth factor receptor (Homo sapiens, UniProt P00533). Type of series: cell-based, A-431.
Sequence of Epidermal growth factor receptor (P00533 whole entry): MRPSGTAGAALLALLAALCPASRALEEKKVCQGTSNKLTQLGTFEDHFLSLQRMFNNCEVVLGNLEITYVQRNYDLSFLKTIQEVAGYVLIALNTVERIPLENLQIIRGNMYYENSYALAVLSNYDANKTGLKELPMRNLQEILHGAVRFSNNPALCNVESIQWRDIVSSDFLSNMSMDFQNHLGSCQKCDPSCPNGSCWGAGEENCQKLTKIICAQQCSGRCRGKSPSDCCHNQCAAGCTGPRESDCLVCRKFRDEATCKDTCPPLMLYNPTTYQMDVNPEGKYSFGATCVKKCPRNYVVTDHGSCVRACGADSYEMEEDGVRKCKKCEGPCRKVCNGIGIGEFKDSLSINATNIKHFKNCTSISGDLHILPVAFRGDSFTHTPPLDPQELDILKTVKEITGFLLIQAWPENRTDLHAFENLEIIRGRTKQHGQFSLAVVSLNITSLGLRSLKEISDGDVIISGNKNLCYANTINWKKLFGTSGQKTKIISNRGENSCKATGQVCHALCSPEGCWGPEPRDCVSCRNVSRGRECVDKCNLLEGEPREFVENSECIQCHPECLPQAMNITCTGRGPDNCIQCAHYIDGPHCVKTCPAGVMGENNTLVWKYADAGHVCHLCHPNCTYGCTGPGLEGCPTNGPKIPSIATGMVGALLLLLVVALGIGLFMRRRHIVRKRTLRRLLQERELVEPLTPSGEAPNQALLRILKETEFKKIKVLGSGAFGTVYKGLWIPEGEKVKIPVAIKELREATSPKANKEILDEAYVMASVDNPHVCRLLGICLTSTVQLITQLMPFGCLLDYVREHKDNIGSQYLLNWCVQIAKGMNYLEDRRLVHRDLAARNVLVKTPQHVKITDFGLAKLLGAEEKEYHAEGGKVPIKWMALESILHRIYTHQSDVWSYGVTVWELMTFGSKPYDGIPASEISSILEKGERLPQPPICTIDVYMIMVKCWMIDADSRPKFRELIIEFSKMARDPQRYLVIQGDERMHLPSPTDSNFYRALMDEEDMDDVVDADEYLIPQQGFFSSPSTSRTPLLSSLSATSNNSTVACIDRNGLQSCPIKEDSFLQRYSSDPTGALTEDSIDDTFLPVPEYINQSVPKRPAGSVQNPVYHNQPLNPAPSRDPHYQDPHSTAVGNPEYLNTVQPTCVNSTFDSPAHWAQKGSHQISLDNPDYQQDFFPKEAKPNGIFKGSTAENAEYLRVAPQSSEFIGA
The test system of series [8] is Chorioallantoic membrane. Kind of series: Ratio of compound IC50 to semaxanib IC50 for VEGF165/bFGF-induced angiogenesis in chicken chorioallantoic membrane by dissecting microscopic analysis. Type of series: functional. The settings on record: Gallus gallus.
Series [9] deals with T2, Vascular endothelial growth factor receptor 2. In words: Ratio of compound IC50 to semaxanib IC50 for VEGF-induced VEGFR2 phosphorylation in human U251 cells overexpressing Flk-1 by phosphotyrosine ELISA cytoblot analysis. Type of series: cell-based. The following applies: U-251. In short, it runs like this: as §1
Series [10] deals with B16-F10. In words: Antimetastatic activity against GFP-tagged mouse B16F10 cells isografted into syngeneic athymic Ncr nu/nu mouse assessed as decrease in number of B16F10 lung metastases at 10 mg/kg, ip administered twice weekly starting from day 8 post-tumor inoculation by hematoxylin-eosin staining. The class given is functional, organism-based. Also on record: dose 10 mg/kg.

For series [11], the system named is B16-F10. In words: Antiangiogenic activity against GFP-tagged mouse B16F10 cells isografted into syngeneic athymic Ncr nu/nu mouse assessed as decrease in vascular density at 10 mg/kg, ip administered twice weekly starting from day 8 post-tumor inoculation. Also on record: dose 10 mg/kg. The class given is functional, organism-based.
Series [12] concerns B16-F10. In words: Antitumor activity against GFP-tagged mouse B16F10 cells isografted into syngeneic athymic Ncr nu/nu mouse assessed as decrease in tumor volume at 10 mg/kg, ip administered twice weekly starting from day 8 post-tumor inoculation. Type of series: functional, organism-based. Also on record: dose 10 mg/kg. A digest of the protocol:
(§2)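 Mice bearing subcutaneous GFP-tagged B16-F10 tumors; treatment began once most tumors were caliper-measurable (day 8) after random sorting into groups. Dosing 10 mg/kg IP every Monday AM and Thursday PM; sham animals received water. Tumor length, width and depth measured Mon/Wed/Fri; volume = L×W×D; growth rate by linear regression. n = 7–10.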

Series [13] has as its system B16-F10. In words: Antitumor activity against GFP-tagged mouse B16F10 cells isografted into syngeneic athymic Ncr nu/nu mouse assessed as decrease in tumor growth rate at 10 mg/kg, ip administered twice weekly starting from day 8 post-tumor inoculation. Type of series: functional, organism-based. Also on record: dose 10 mg/kg. A digest of the protocol:
as §2

For series [14], the system named is Mus musculus. In words: Toxicity in Ncr nu/nu mouse assessed as body weight loss at 7.5 to 10 mg/kg, ip administered twice weekly measured for 6 weeks by whole animal toxicity assay. The class given is organism-based. Also on record: dose 7.5-10 mg/kg, route intraperitoneal. The following applies: in vivo, 1008 h.
Series [15] can be described thus: Toxicity in ip dosed Ncr nu/nu mouse assessed as maximum tolerated dose administered twice weekly by whole animal toxicity assay. Type of series: organism-based. The following applies: in vivo.
In series [16] the test system is Mus musculus. In words: Toxicity in Ncr nu/nu mouse assessed as body weight loss at […], ip administered twice weekly measured for 6 weeks by whole animal toxicity assay. The class given is organism-based. The following applies: in vivo, 1008 h.
The test system of series [17] is Mus musculus. In words: Toxicity in Ncr nu/nu mouse assessed as body weight loss at 15 to 20 mg/kg, ip administered twice weekly measured for 6 weeks by whole animal toxicity assay. The class given is organism-based. The following applies: in vivo, 1008 h. Also on record: dose 15-20 mg/kg, route intraperitoneal.
The subject of series [18] is B16-F10. Kind of series: Antimetastatic activity against GFP-tagged mouse B16F10 cells isografted into syngeneic athymic Ncr nu/nu mouse assessed as decrease in number of B16F10 lung metastases at […], ip administered twice weekly starting from day 8 post-tumor inoculation by hematoxylin-eosin staining. The class given is functional, organism-based.
The test system of series [19] is B16-F10. In words: Antiangiogenic activity against GFP-tagged mouse B16F10 cells isografted into syngeneic athymic Ncr nu/nu mouse assessed as decrease in vascular density at […], ip administered twice weekly starting from day 8 post-tumor inoculation. The class given is functional, organism-based.
Series [20] concerns B16-F10. Kind of series: Antitumor activity against GFP-tagged mouse B16F10 cells isografted into syngeneic athymic Ncr nu/nu mouse assessed as decrease in tumor volume at […], ip administered twice weekly starting from day 8 post-tumor inoculation. The class given is functional, organism-based.
In series [21] the test system is B16-F10. Kind of series: Antitumor activity against GFP-tagged mouse B16F10 cells isografted into syngeneic athymic Ncr nu/nu mouse assessed as decrease in tumor growth rate at […], ip administered twice weekly starting from day 8 post-tumor inoculation. Type of series: functional, organism-based.
For series [22], the system named is Chorioallantoic membrane. In words: Ratio of semaxanib IC50 to compound IC50 for VEGF165/bFGF-induced angiogenesis in chicken chorioallantoic membrane by dissecting microscopic analysis. The class given is functional. The settings on record: Gallus gallus.
Series [23] deals with A-431. In words: Ratio of cisplatin IC50 to compound IC50 for human A431 cells overexpressing EGFR by CYQUANT dye based assay.

The source made the active and inactive calls. The rule behind the calls is not given here.

Broadly, the IC50 is the concentration at which inhibition is half-maximal. Usually MTD stands for the largest dose that counted as tolerated.

T1 sequence (P17948 whole entry): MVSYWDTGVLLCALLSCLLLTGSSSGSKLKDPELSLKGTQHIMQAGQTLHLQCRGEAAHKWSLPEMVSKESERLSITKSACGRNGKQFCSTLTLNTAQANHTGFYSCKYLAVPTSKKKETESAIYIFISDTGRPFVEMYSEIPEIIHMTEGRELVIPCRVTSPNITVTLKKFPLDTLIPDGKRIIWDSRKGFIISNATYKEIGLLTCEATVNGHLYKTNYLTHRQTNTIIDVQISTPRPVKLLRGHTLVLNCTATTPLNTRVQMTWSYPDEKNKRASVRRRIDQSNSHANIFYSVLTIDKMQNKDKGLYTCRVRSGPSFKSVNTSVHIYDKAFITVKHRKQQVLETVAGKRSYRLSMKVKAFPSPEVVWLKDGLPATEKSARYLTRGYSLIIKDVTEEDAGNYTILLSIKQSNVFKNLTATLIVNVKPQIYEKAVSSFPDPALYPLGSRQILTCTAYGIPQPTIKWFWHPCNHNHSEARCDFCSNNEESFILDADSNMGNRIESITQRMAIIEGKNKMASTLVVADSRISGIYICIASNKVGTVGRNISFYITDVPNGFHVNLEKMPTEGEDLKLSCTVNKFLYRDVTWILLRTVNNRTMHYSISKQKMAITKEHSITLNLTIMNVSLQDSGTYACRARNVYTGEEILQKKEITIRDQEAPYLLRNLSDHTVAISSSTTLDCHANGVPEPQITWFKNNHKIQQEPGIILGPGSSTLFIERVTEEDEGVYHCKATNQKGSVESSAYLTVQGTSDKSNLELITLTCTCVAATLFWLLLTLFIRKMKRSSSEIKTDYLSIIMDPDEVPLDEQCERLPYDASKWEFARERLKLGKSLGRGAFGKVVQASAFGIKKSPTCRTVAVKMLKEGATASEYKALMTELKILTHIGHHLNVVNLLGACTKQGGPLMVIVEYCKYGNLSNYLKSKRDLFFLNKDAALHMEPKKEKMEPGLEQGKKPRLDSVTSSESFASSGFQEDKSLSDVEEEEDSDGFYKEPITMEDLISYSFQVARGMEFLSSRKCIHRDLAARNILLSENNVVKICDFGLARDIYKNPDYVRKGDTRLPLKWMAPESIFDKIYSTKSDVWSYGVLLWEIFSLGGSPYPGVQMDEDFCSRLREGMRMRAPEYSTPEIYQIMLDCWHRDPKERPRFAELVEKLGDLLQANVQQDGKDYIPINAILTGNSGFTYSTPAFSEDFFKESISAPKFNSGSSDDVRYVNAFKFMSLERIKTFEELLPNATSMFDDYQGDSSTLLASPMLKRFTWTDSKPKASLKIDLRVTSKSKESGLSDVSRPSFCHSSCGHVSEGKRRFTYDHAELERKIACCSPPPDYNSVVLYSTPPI

Turning to `CC(C)(C)C(=O)Nc1nc(Nc2ccc(F)c(C(F)(F)F)c2)c2cc(CCc3ccccn3)[nH]c2n1`, the IC50 in the series on Chorioallantoic membrane [1] is 8.6 µM; with A-431 [3], 1.9 µM; in [4], greater than 500 µM; in [5], 151 µM; in [6] it was 190 µM; in [7], 26.9 µM. For the same compound, the Ratio IC50 in series [2] was 5.
Regarding `CC(C)(C)C(=O)Nc1nc(Nc2ccc(F)c(Br)c2)c2cc(CCc3ccccn3)[nH]c2n1`, in the series on Chorioallantoic membrane [8], the Ratio IC50 stood at 10. Further, the IC50 in the series with Chorioallantoic membrane [1] is 0.9 µM; in the series with A-431 [3] it was 1 µM; in series [4], 89.7 µM; in series [5], greater than 200 µM; in [6], greater than 200 µM; in series [7] it was 5.4 µM.
`Nc1nc(Nc2cccc(C(F)(F)F)c2)c2cc(CCc3ccccn3)[nH]c2n1`: the IC50 with Chorioallantoic membrane [1] was 1.09 µM; in the series with A-431 [3], 3.4 µM; in series [4] it was greater than 500 µM; in [5], 16.7 µM; in series [6], greater than 200 µM; in series [7], 19.3 µM. The Ratio IC50 in series [9] stood at 1.5.
With `CN(Cc1cnc2nc(N)nc(N)c2n1)c1ccc(C(=O)N[C@@H](CCC(=O)O)C(=O)O)cc1`, the inhibition result in the series on B16-F10 [10], in the series on B16-F10 [11], with B16-F10 [12] and with B16-F10 [13] was “Active” in each case.
On to `Nc1nc(Nc2cccc(Br)c2)c2cc(CCc3ccccn3)[nH]c2n1`, for which the IC50 in the series with Chorioallantoic membrane [1] was 7.23 µM; with A-431 [3], 19.6 µM; in series [4], 13.4 µM; in series [5], 49.9 µM; in series [6] it was greater than 50 µM.
Turning to `C#Cc1cccc(Nc2nc(NC(=O)C(C)(C)C)nc3[nH]c(CCc4ccccn4)cc23)c1`, the IC50 with Chorioallantoic membrane [1] was 3.2 µM; with A-431 [3] it was 29.9 µM; in series [4] it was 430 µM; in [5], 126 µM; in series [6], 156 µM; in series [7] it was greater than 200 µM. Further, in series [2], the Ratio IC50 worked out at 5.
On to `Nc1nc(Nc2ccc(F)c(Cl)c2)c2cc(CCc3ccccn3)[nH]c2n1`, for which the IC50 is 11.3 µM with Chorioallantoic membrane [1]; 27 µM in the series on A-431 [3]; greater than 500 µM in [4]; greater than 200 µM in [5]; greater than 200 µM in series [6]; 111 µM in series [7].
In the case of `CC(C)(C)C(=O)Nc1nc(Nc2ccc(F)c(Cl)c2)c2cc(CCc3ccccn3)[nH]c2n1`, the IC50 in the series on Chorioallantoic membrane [1] was 2 µM; in the series on A-431 [3], 2.6 µM; in series [4] it was greater than 500 µM; in [5] it was 89.3 µM; in series [6], greater than 200 µM; in [7] it was 16.3 µM.
For the compound `Nc1nc(Nc2ccc(F)c(Br)c2)c2cc(CCc3ccccn3)[nH]c2n1`, the Activity result with Mus musculus [14] is on record as “Non-toxic”; with Mus musculus [16], 1%; with Mus musculus [17] it was “Toxic”. The MTD in [15] is 12.5 mg/kg. Moreover, the inhibition result in the series on B16-F10 [18], in the series with B16-F10 [19], with B16-F10 [20] and in the series with B16-F10 [21] was “Active” in each case. Also, the figures for the Ratio IC50 (in the series with Chorioallantoic membrane [22]; in series [9]; in series [2]) were 1.2, 2.4 and 5, respectively. For the same compound, the IC50 is 0.07 µM in the series on Chorioallantoic membrane [1]; 12.2 µM in the series on A-431 [3]; greater than 500 µM in series [4]; 24.1 µM in series [5]; 93.6 µM in series [6]; 85.9 µM in [7].
`Nc1nc(Nc2ccc(F)c(C(F)(F)F)c2)c2cc(CCc3ccccn3)[nH]c2n1`: the concentration for half-maximal inhibition (IC50) with Chorioallantoic membrane [1] is 14 µM; in the series with A-431 [3] it was 3.2 µM; in [4], greater than 500 µM; in series [5] it was 124 µM; in series [6] it was greater than 200 µM; in series [7], 15.6 µM.
Consider `C#Cc1cccc(Nc2nc(N)nc3[nH]c(CCc4ccccn4)cc23)c1`, for which the IC50 in the series on Chorioallantoic membrane [1] worked out at 13.9 µM; in the series on A-431 [3], 0.9 µM; in series [4], 331 µM; in series [5], 43.6 µM; in series [6], 103 µM; in series [7], 19.9 µM. Moreover, the Ratio IC50 in series [2] was determined as 5; in the series with A-431 [23], 8.
On to `CC(C)(C)C(=O)Nc1nc(Nc2cccc(C(F)(F)F)c2)c2cc(CCc3ccccn3)[nH]c2n1`, for which the concentration for half-maximal inhibition (IC50) in the series with Chorioallantoic membrane [1] was 1.6 µM; with A-431 [3] it was 2.9 µM; in [4], greater than 500 µM; in series [5], 16.7 µM; in series [6], 130 µM; in series [7], 12.8 µM. Moreover, the Ratio IC50 was determined as 1.5 in series [9] and 5 in series [2].
